# Calls of active or inactive are those of the source. The calls are words filed in the database; no cut-off is given here. *1 amine or outer side, *2 acyl side, *3 side chain or, on linkers, in order; H or OH if unused. Where a SMILES comes first, the peptide text is derived from it. The star is where a group is joined. X4 = CC(=O)N[C@H]1[C@H](OCCCN*)O[C@H](CO)[C@@H](O)[C@@H]1O; X3 = OC[C@H]1O[C@H](OCCCN*)[C@@H](O)[C@@H](O)[C@@H]1O; X1 = OC[C@H]1O[C@@H](OCCCN*)[C@H](O)[C@@H](O)[C@H]1O; X2 = O[C@@H]1[C@@H](O)[C@H](OCCCN*)OC[C@@H]1O; Glutaryl = O=C(CCCC(=O)[*:2])[*:1]
# Assays:
# HEK-293T [1] = assay: Cytotoxicity against HEK293T cells assessed as reduction in cell viability measured after 24 hrs by CCK8 assay; type: cell-based, Homo sapiens; conditions: for Activity: human, hek-293t
# Outline: (§1)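 Cells (A549, H460, H1437, PC-3, HGC-27, MDA-MB-231, HEK-293T, L-02) seeded at about 2×10^3/well and grown overnight. Treated 24 h with a peptide concentration series in serum-free medium. Viability by CCK-8; IC50 taken as 50% inhibition versus untreated cells. Average of three experiments, each in triplicate.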
# [2] = molecular target: T1, Solute carrier family 2, facilitated glucose transporter member 1 (Homo sapiens) (UniProt P11166); assay: Binding affinity to GLUT1 in human A549 cells assessed as cytotoxicity by measuring reduction in cell viability measured after 24 hrs by CCK8 assay; type: cell-based; outline: as §1
# T1 sequence (whole entry): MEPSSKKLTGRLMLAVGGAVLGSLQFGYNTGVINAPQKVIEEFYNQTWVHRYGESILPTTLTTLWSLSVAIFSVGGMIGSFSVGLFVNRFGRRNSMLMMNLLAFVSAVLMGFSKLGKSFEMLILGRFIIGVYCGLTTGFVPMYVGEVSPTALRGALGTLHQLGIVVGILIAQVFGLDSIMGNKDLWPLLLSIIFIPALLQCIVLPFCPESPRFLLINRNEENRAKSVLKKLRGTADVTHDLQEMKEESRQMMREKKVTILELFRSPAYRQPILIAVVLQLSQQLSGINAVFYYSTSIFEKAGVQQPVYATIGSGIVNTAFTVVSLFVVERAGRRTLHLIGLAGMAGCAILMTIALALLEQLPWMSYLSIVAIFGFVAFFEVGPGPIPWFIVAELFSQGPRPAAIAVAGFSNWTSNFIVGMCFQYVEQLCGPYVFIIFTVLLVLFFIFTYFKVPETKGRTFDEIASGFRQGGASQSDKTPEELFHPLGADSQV
# [3] = molecular target: T1, Solute carrier family 2, facilitated glucose transporter member 1 (Homo sapiens); assay: Binding affinity to GLUT1 in human A549 cells assessed as cytotoxicity by measuring reduction in cell viability at 15 uM by trypan blue staining-based assay
# Outline: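 A549 cells stained with trypan blue after peptide treatment at 15 µM. Dead cells appear blue and live cells unstained; live cells were counted.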
# [4] = molecular target: T1, Solute carrier family 2, facilitated glucose transporter member 1 (Homo sapiens); assay: Binding affinity to GLUT1 in human A549 cells assessed as cytotoxicity by measuring reduction in cell viability at 12.5 uM measured after 2 hrs in absence of GLUT1 inhibitor STF-31 by CCK8 assay; type: cell-based
# Outline: (§2)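 A549 cells at 2×10^3/well, grown overnight, then preincubated 4 h in F12K/10% FBS with or without STF-31 (1 µM final). […] Incubated a further 2 h at 37 °C; viability by CCK-8.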
# [5] = molecular target: T1, Solute carrier family 2, facilitated glucose transporter member 1 (Homo sapiens); assay: Binding affinity to GLUT1 in human A549 cells assessed as cytotoxicity by measuring reduction in cell viability at 12.5 uM measured after 2 hrs in presence of GLUT1 inhibitor STF-31 by CCK8 assay; type: cell-based; outline: as §2
# [6] = molecular target: T1, Solute carrier family 2, facilitated glucose transporter member 1 (Homo sapiens); assay: Binding affinity to GLUT1 in human A549 cells assessed as cytotoxicity at 12.5 uM measured after 2 hrs by LDH release assay; type: cell-based
# Outline: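 A549 cells at 2×10^3/well, allowed to adhere overnight, then exposed to peptide over a concentration series for 2 h. LDH release measured with a kit, absorbance at 490 nm. 1% Triton X-100 taken as 100% release; n=3.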
# HEK-293T [7] = assay: Cytotoxicity against HEK293T cells at 12.5 uM measured after 2 hrs by LDH release assay; type: cell-based; conditions: human
structure (smiles),measurement,setting,value
CC[C@H](C)[C@H](NC(=O)[C@H](Cc1ccccc1)NC(=O)[C@H](CCCNC(=N)N)NC(=O)[C@H](C)NC(=O)[C@@H](NC(=O)[C@H](CO)NC(=O)[C@H](CCCNC(=N)N)NC(=O)[C@H](CCSC)NC(=O)[C@H](C)NC(=O)[C@H](CCCNC(=N)N)NC(=O)[C@H](Cc1ccccc1)NC(=O)[C@H](Cc1c[nH]c2ccccc12)NC(=O)CNC(=O)[C@H](CCCNC(=N)N)NC(=O)CCCC(=O)NCCCO[C@@H]1O[C@H](CO)[C@@H](O)[C@H](O)[C@H]1NC(C)=O)[C@@H](C)CC)C(=O)N[C@@H](C)C(=O)N[C@@H](CCCNC(=N)N)C(=O)N[C@@H](CCC(=O)O)C(=O)N[C@@H](CCCNC(=N)N)C(=O)N[C@@H](CC(C)C)C(=O)N[C@@H](CCCNC(=N)N)C(=O)N[C@@H](CCC(=O)O)C(=O)N[C@@H](Cc1cnc[nH]1)C(=O)N[C@@H](CC(C)C)C(=O)O ({X4-Glutaryl}-RGWFRAMRSIARFIARERLREHL-OH),Activity,HEK-293T [1],Non-Toxic
same,Activity,[2],inactive
same,Activity,[3],inactive
CC[C@H](C)[C@H](NC(=O)[C@H](Cc1ccccc1)NC(=O)[C@H](CCCNC(=N)N)NC(=O)[C@H](C)NC(=O)[C@@H](NC(=O)[C@H](CO)NC(=O)[C@H](CCCNC(=N)N)NC(=O)[C@H](CCSC)NC(=O)[C@H](C)NC(=O)[C@H](CCCNC(=N)N)NC(=O)[C@H](Cc1ccccc1)NC(=O)[C@H](Cc1c[nH]c2ccccc12)NC(=O)CNC(=O)[C@H](CCCNC(=N)N)NC(=O)CCCC(=O)NCCCO[C@@H]1O[C@H](CO)[C@H](O)[C@H](O)[C@H]1O)[C@@H](C)CC)C(=O)N[C@@H](C)C(=O)N[C@@H](CCCNC(=N)N)C(=O)N[C@@H](CCC(=O)O)C(=O)N[C@@H](CCCNC(=N)N)C(=O)N[C@@H](CC(C)C)C(=O)N[C@@H](CCCNC(=N)N)C(=O)N[C@@H](CCC(=O)O)C(=O)N[C@@H](Cc1cnc[nH]1)C(=O)N[C@@H](CC(C)C)C(=O)O ({X1-Glutaryl}-RGWFRAMRSIARFIARERLREHL-OH),Activity,[4],Active
same,Activity,[5],Active
same,IC50,"HEK-293T [1]; Homo sapiens, HEK-293T",8.3 µM
same,Activity,[6],Active
same,Activity,[3],Active
same,Activity,HEK-293T [7],Toxic
CC[C@H](C)[C@H](NC(=O)[C@H](Cc1ccccc1)NC(=O)[C@H](CCCNC(=N)N)NC(=O)[C@H](C)NC(=O)[C@@H](NC(=O)[C@H](CO)NC(=O)[C@H](CCCNC(=N)N)NC(=O)[C@H](CCSC)NC(=O)[C@H](C)NC(=O)[C@H](CCCNC(=N)N)NC(=O)[C@H](Cc1ccccc1)NC(=O)[C@H](Cc1c[nH]c2ccccc12)NC(=O)CNC(=O)[C@H](CCCNC(=N)N)NC(=O)CCCC(=O)NCCCO[C@@H]1OC[C@H](O)[C@H](O)[C@H]1O)[C@@H](C)CC)C(=O)N[C@@H](C)C(=O)N[C@@H](CCCNC(=N)N)C(=O)N[C@@H](CCC(=O)O)C(=O)N[C@@H](CCCNC(=N)N)C(=O)N[C@@H](CC(C)C)C(=O)N[C@@H](CCCNC(=N)N)C(=O)N[C@@H](CCC(=O)O)C(=O)N[C@@H](Cc1cnc[nH]1)C(=O)N[C@@H](CC(C)C)C(=O)O ({X2-Glutaryl}-RGWFRAMRSIARFIARERLREHL-OH),Activity,[4],Active
same,Activity,[5],Active
same,Activity,[6],Active
same,Activity,[3],Active
same,Activity,HEK-293T [7],Toxic
CC[C@H](C)[C@H](NC(=O)[C@H](Cc1ccccc1)NC(=O)[C@H](CCCNC(=N)N)NC(=O)[C@H](C)NC(=O)[C@@H](NC(=O)[C@H](CO)NC(=O)[C@H](CCCNC(=N)N)NC(=O)[C@H](CCSC)NC(=O)[C@H](C)NC(=O)[C@H](CCCNC(=N)N)NC(=O)[C@H](Cc1ccccc1)NC(=O)[C@H](Cc1c[nH]c2ccccc12)NC(=O)CNC(=O)[C@H](CCCNC(=N)N)NC(=O)CCCC(=O)NCCCO[C@H]1O[C@H](CO)[C@@H](O)[C@H](O)[C@@H]1O)[C@@H](C)CC)C(=O)N[C@@H](C)C(=O)N[C@@H](CCCNC(=N)N)C(=O)N[C@@H](CCC(=O)O)C(=O)N[C@@H](CCCNC(=N)N)C(=O)N[C@@H](CC(C)C)C(=O)N[C@@H](CCCNC(=N)N)C(=O)N[C@@H](CCC(=O)O)C(=O)N[C@@H](Cc1cnc[nH]1)C(=O)N[C@@H](CC(C)C)C(=O)O ({X3-Glutaryl}-RGWFRAMRSIARFIARERLREHL-OH),Activity,HEK-293T [1],Non-Toxic
same,Activity,[2],inactive
same,Activity,[3],inactive

# From ChEMBL document CHEMBL4334452, “Monosaccharide Analogues of Anticancer Peptide R-Lycosin-I: Role of Monosaccharide Conjugation in Complexation and the Potential of Lung Cancer Targeting and Therapy” (J Med Chem, 2019)
